Measured values published in ChEMBL document CHEMBL4014308, “Amphiphilic Tobramycin-Lysine Conjugates Sensitize Multidrug Resistant Gram-Negative Bacteria to Rifampicin and Minocycline” (J Med Chem, 2017).
≈ marks a conversion by molar mass, not a printed value. Calls of active or inactive are those of the source. The calls are words filed in the database; no cut-off is given here.

How the values were obtained:
Format in all cases: functional
[1] = system: Pseudomonas aeruginosa; test: Induction of cytoplasmic membrane depolarization in Pseudomonas aeruginosa PAO1 up to 1200 secs by diSC3-5 staining based fluorescence assay
Procedure, shortened: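 Mid-log PAO1 washed in 5 mM HEPES pH 7.4 with 20 mM glucose and resuspended to OD600 0.05. Cells were loaded with 0.2 mM EDTA and 0.4 µM diSC3-5 for 2 h at 37 °C in the dark, then equilibrated with 100 mM KCl for 30 min. Agent was added and fluorescence followed at 622/670 nm; agents tested at 32 µg/mL.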

[2] = system: Staphylococcus epidermidis; test: Antibacterial activity against methicillin-susceptible Staphylococcus epidermidis isolate CANWARD-2008 81388 after 18 hrs by microtiter dilution assay; settings: isolate CANWARD-2008 81388, 18 h
Procedure, shortened: (§1)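 Broth microdilution following CLSI guidelines. An overnight culture was adjusted to 0.5 McFarland in saline, then diluted 1:50 in Mueller-Hinton broth. This inoculum was added in equal volume to 2-fold serial dilutions of agent in MHB and incubated 18 h at 37 °C. MIC was the lowest concentration with no visible growth.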

[3] = system: Pseudomonas aeruginosa; test: Antibacterial activity against gentamicin-resistant Pseudomonas aeruginosa isolate CAN-ICU 62308 after 18 hrs by microtiter dilution assay; settings: isolate CAN-ICU 62308, 18 h; procedure, shortened: as §1
[4] = system: Acinetobacter baumannii; test: Antibacterial activity against Acinetobacter baumannii isolate CAN-ICU 63169 after 18 hrs by microtiter dilution assay; settings: isolate CAN-ICU 63169, 18 h
Procedure, shortened: (§2)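 Broth microdilution per CLSI. Overnight culture adjusted to 0.5 McFarland in saline, diluted 1:50 in Mueller-Hinton broth, and added to an equal volume of 2-fold serial compound dilutions in MHB. Incubated 18 h at 37 °C. MIC taken as the lowest concentration with no visible growth.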

[5] = system: Enterococcus faecium; test: Antibacterial activity against Enterococcus faecium ATCC 27270 after 18 hrs by microtiter dilution assay; settings: ATCC 27270, 18 h; procedure, shortened: as §2
[6] = system: Pseudomonas aeruginosa; test: Synergistic antibacterial activity against Pseudomonas aeruginosa PAO1 after 18 hrs in presence of minocycline by checkerboard assay
Procedure, shortened: (§3)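 Checkerboard in MHB: antibiotic diluted along one axis and adjuvant along the other (10 × 7 matrix). Inoculum was a 1:50 dilution in MHB of a 0.5 McFarland saline suspension; incubated 18 h at 37 °C. Each FIC = concentration in the no-growth well divided by the MIC alone; FIC index = sum of both FICs. ≤0.5 synergy, 0.5–4 no interaction, ≥4 antagonism.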

[7] = system: Escherichia coli; test: Antibacterial activity against gentamicin-resistant Escherichia coli isolate CAN-ICU 61714 after 18 hrs by microtiter dilution assay; settings: isolate CAN-ICU 61714, 18 h; procedure, shortened: as §1
[8] = system: Pseudomonas aeruginosa; test: Induction of outer membrane permeabilization in Pseudomonas aeruginosa PAO1 at 32 ug/ml after 30 mins by CFDASE staining based fluorescence assay
Procedure, shortened: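 Log-phase PAO1 washed in PBS, brought to OD600 0.5 and loaded with 100 µM CFDASE for 30 min at 37 °C, then washed. Cells were exposed to agent for 30 min at 37 °C and supernatant fluorescence read at 488/520 nm. Untreated cells were subtracted; 1% Triton X-100 served as positive control.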

[9] = system: Klebsiella pneumoniae; test: Antibacterial activity against Klebsiella pneumoniae ATCC 13883 after 18 hrs by microtiter dilution assay; settings: ATCC 13883, 18 h; procedure, shortened: as §2
[10] = system: Pseudomonas aeruginosa; test: Disruption of proton motive force in Pseudomonas aeruginosa PAO1 cytoplasmic membrane assessed as repression of bacterial swimming motility after 20 hrs
Procedure, shortened: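 Swim plates of 0.3% agar with tryptone 5 g/L and NaCl 2.5 g/L, agent mixed into the medium and plates dried 2 h. PAO1 at 1.0 McFarland in 0.85% saline was point-inoculated at the center, and plates incubated 20 h at 37 °C before swim diameter was imaged.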

[11] = system: Staphylococcus epidermidis; test: Antibacterial activity against methicillin-resistant Staphylococcus epidermidis isolate CAN-ICU 61589 after 18 hrs by microtiter dilution assay; settings: isolate CAN-ICU 61589, 18 h; procedure, shortened: as §1
[12] = system: Enterococcus faecalis; test: Antibacterial activity against Enterococcus faecalis ATCC 29212 after 18 hrs by microtiter dilution assay; settings: ATCC 29212, 18 h; procedure, shortened: as §2
[13] = system: Pseudomonas aeruginosa; test: Antibacterial activity against Pseudomonas aeruginosa PAO1 after 18 hrs by microtiter dilution assay; settings: PAO1, 18 h; procedure, shortened: as §1
[14] = system: Pseudomonas aeruginosa; test: Antibacterial activity against multidrug/extremely drug-resistant/colistin-susceptible Pseudomonas aeruginosa isolate P259-96918 after 18 hrs by microtiter dilution assay; settings: isolate P259-96918, 18 h; procedure, shortened: as §1
[15] = system: Escherichia coli; test: Antibacterial activity against amikacin-resistant Escherichia coli isolate CAN-ICU 63074 after 18 hrs by microtiter dilution assay; settings: isolate CAN-ICU 63074, 18 h; procedure, shortened: as §1
[16] = system: Pseudomonas aeruginosa; test: Antibacterial activity against multidrug/extremely drug-resistant/colistin-susceptible Pseudomonas aeruginosa isolate 100036 after 18 hrs by microtiter dilution assay; settings: isolate 100036, 18 h; procedure, shortened: as §1
[17] = system: Pseudomonas aeruginosa; test: Synergistic antibacterial activity against Pseudomonas aeruginosa PAO1 after 18 hrs in presence of rifampicin by checkerboard assay; procedure, shortened: as §3
[18] = system: Pseudomonas aeruginosa; test: Antibacterial activity against Pseudomonas aeruginosa ATCC 27853 after 18 hrs by microtiter dilution assay; settings: ATCC 27853, 18 h; procedure, shortened: as §2
[19] = system: Pseudomonas aeruginosa; test: Antibacterial activity against multidrug/extremely drug-resistant/colistin-susceptible Pseudomonas aeruginosa isolate P264-104354 after 18 hrs by microtiter dilution assay; settings: isolate P264-104354, 18 h; procedure, shortened: as §1
[20] = system: Pseudomonas aeruginosa; test: Antibacterial activity against multidrug/extremely drug-resistant/colistin-resistant Pseudomonas aeruginosa isolate 91433 after 18 hrs by microtiter dilution assay; settings: isolate 91433, 18 h; procedure, shortened: as §1
[21] = system: Pseudomonas aeruginosa; test: Antibacterial activity against gentamicin/tobramycin-resistant Pseudomonas aeruginosa isolate CANWARD-2011 96846 after 18 hrs by microtiter dilution assay; settings: isolate CANWARD-2011 96846, 18 h; procedure, shortened: as §1
[22] = system: Staphylococcus aureus; test: Antibacterial activity against methicillin resistant Staphylococcus aureus ATCC 33592 after 18 hrs by microtiter dilution assay; settings: ATCC 33592, 18 h; procedure, shortened: as §1
[23] = system: Stenotrophomonas maltophilia; test: Antibacterial activity against Stenotrophomonas maltophilia isolate CAN-ICU 62584 after 18 hrs by microtiter dilution assay; settings: isolate CAN-ICU 62584, 18 h; procedure, shortened: as §2
[24] = system: Streptococcus pneumoniae; test: Antibacterial activity against Streptococcus pneumoniae ATCC 49619 after 18 hrs by microtiter dilution assay; settings: ATCC 49619, 18 h; procedure, shortened: as §2
[25] = system: Pseudomonas aeruginosa; test: Antibacterial activity against multidrug/extremely drug-resistant/colistin-resistant Pseudomonas aeruginosa isolate 101243 after 18 hrs by microtiter dilution assay; settings: isolate 101243, 18 h; procedure, shortened: as §1
[26] = system: Escherichia coli; test: Antibacterial activity against gentamicin/tobramycin/ciprofloxacin-resistant Escherichia coli isolate CANWARD-2011 97615 harboring AAC3-2A after 18 hrs by microtiter dilution assay; settings: isolate CANWARD-2011 97615, 18 h; procedure, shortened: as §1
[27] = system: Pseudomonas aeruginosa; test: Antibacterial activity against multidrug/extremely drug-resistant/colistin-susceptible Pseudomonas aeruginosa isolate 101885 after 18 hrs by microtiter dilution assay; settings: isolate 101885, 18 h; procedure, shortened: as §1
[28] = system: Pseudomonas aeruginosa; test: Antibacterial activity against multidrug/extremely drug-resistant/colistin-susceptible Pseudomonas aeruginosa isolate P262-101856 after 18 hrs by microtiter dilution assay; settings: isolate P262-101856, 18 h; procedure, shortened: as §1
[29] = system: Escherichia coli; test: Antibacterial activity against Escherichia coli ATCC 25922 after 18 hrs by microtiter dilution assay; settings: ATCC 25922, 18 h; procedure, shortened: as §1
[30] = system: Staphylococcus aureus; test: Antibacterial activity against Staphylococcus aureus ATCC 29213 after 18 hrs by microtiter dilution assay; settings: ATCC 29213, 18 h; procedure, shortened: as §1
[31] = system: Pseudomonas aeruginosa; test: Bactericidal activity against Pseudomonas aeruginosa PAO1 at 0.125 times antibacterial MIC after 6 hrs
[32] = system: Klebsiella pneumoniae; test: Antibacterial activity against multidrug-resistant Klebsiella pneumoniae 116381 after 18 hrs by microtiter dilution assay; settings: Klebsiella pneumoniae, 116381, 18 h; procedure, shortened: as §1
[33] = system: Acinetobacter baumannii; test: Antibacterial activity against multidrug-resistant Acinetobacter baumannii AB030 after 18 hrs by microtiter dilution assay; settings: AB030, 18 h; procedure, shortened: as §1
[34] = system: Enterobacter cloacae; test: Antibacterial activity against multidrug-resistant Enterobacter cloacae 117029 after 18 hrs by microtiter dilution assay; settings: Enterobacter cloacae, 117029, 18 h; procedure, shortened: as §1
[35] = system: Acinetobacter baumannii; test: Antibacterial activity against multidrug-resistant Acinetobacter baumannii 110193 after 18 hrs by microtiter dilution assay; settings: Acinetobacter baumannii, 110193, 18 h; procedure, shortened: as §1
[36] = system: Pseudomonas aeruginosa; test: Antibacterial activity against Pseudomonas aeruginosa PAO1 after 25 serial passages at 0.125 times MIC by microtiter dilution assay
[37] = system: Acinetobacter baumannii; test: Antibacterial activity against multidrug-resistant Acinetobacter baumannii AB027 after 18 hrs by microtiter dilution assay; settings: AB027, 18 h; procedure, shortened: as §1
[38] = system: Acinetobacter baumannii; test: Antibacterial activity against multidrug-resistant Acinetobacter baumannii AB031 after 18 hrs by microtiter dilution assay; settings: AB031, 18 h; procedure, shortened: as §1
[39] = system: Pseudomonas aeruginosa; test: Bactericidal activity against Pseudomonas aeruginosa PAO1 at 4 times antibacterial MIC after 2 hrs
Procedure, shortened: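 Time-kill with P. aeruginosa PAO1. A 0.5 McFarland suspension was diluted 1:50 in LB broth and exposed to agent in PBS (pH 7.2) at 1/2×, 1×, 2× or 4× MIC at 37 °C for 6 h. Samples at 0, 10, 30, 60, 90, 120, 240 and 360 min were serially diluted in PBS, plated on LB agar, and colonies counted after 20 h at 37 °C.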

[40] = system: Pseudomonas aeruginosa; test: Antibacterial activity against multidrug/extremely drug-resistant/colistin-susceptible Pseudomonas aeruginosa isolate P262-101856 infected in Galleria mellonella assessed as mortality at 75 mg/kg after 24 hrs relative to control; settings: isolate P262-101856, 24 h
Procedure, shortened: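 Galleria mellonella larvae (about 250 mg, used within 7 days; 15 per group) were injected with 10 µL of XDR P. aeruginosa P262 at 1.0×10^3 CFU/mL. At 2 h they received a single 10 µL injection: monotherapy at 75 mg/kg, or combinations at 12.5+12.5 to 75+75 mg/kg. PBS vehicle served as control. Survival was scored over 24 h at 37 °C.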

SMILES: CCCCCCCCCCCCN(Cc1c2ccccc2c(Cl)c2ccccc12)C(=O)[C@@H](N)CCCCN.O=C(O)C(F)(F)F.O=C(O)C(F)(F)F
- Activity [1]: Dose-dependent effect
- MIC [2]: 8 µg/mL
- MIC [3]: 128 µg/mL
- MIC [4]: 128 µg/mL
- MIC [5]: 8 µg/mL
- Activity [6]: inactive
- MIC [7]: 128 µg/mL
- Activity [8]: inactive
- MIC [9]: > 128 µg/mL
- Activity [10]: Dose-dependent effect
- MIC [11]: 8 µg/mL
- MIC [12]: 32 µg/mL
- MIC [13]: 256 µg/mL
- MIC [14]: 64 µg/mL
- MIC [15]: 64 µg/mL
- MIC [16]: 256 µg/mL
- Activity [17]: inactive
- MIC [18]: > 128 µg/mL
- MIC [19]: 128 µg/mL
- MIC [20]: 256 µg/mL
- MIC [21]: > 128 µg/mL
- MIC [22]: 64 µg/mL
- MIC [23]: > 128 µg/mL
- MIC [24]: 32 µg/mL
- MIC [25]: 64 µg/mL
- MIC [26]: 64 µg/mL
- MIC [27]: 128 µg/mL
- MIC [28]: 128 µg/mL
- MIC [29]: 64 µg/mL
- MIC [30]: 32 µg/mL

SMILES: CO[C@H]1/C=C/O[C@@]2(C)Oc3c(C)c(O)c4c(O)c(c(/C=N/N5CCN(C)CC5)c(O)c4c3C2=O)NC(=O)/C(C)=C\C=C\[C@H](C)[C@H](O)[C@@H](C)[C@@H](O)[C@@H](C)[C@H](OC(C)=O)[C@@H]1C [RIFAMPIN]
- Activity [31]: inactive
- MIC [32]: 1020 µg/mL (≈ 1240 µM)
- MIC [33]: > 256 µg/mL
- MIC [34]: 16 µg/mL (≈ 19.4 µM)
- MIC [35]: 2 µg/mL (≈ 2.43 µM)
- Activity [36]: Active
- MIC [37]: 2 µg/mL (≈ 2.43 µM)
- MIC [38]: 2 µg/mL (≈ 2.43 µM)
- Activity [39]: Active
- MIC [13]: 16 µg/mL (≈ 19.4 µM)
- MIC [14]: 16 µg/mL (≈ 19.4 µM)
- MIC [16]: 16 µg/mL (≈ 19.4 µM)
- MIC [19]: 16 µg/mL (≈ 19.4 µM)
- MIC [20]: 16 µg/mL (≈ 19.4 µM)
- MIC [25]: 8 µg/mL (≈ 9.72 µM)
- MIC [27]: 16 µg/mL (≈ 19.4 µM)
- MIC [28]: 1020 µg/mL (≈ 1240 µM)
- mortality at 75 mg/kg [40]: 100%
